ABHD4 inh: ABHD4 inhibitors, primary screen, biochemical, fluorescence polarization, mouse; purified mABHD4, FP-Rh probe fluorescence polarization; (Lyso)-N-acylphosphatidylethanolamine lipase (Mus musculus), Q8VD66; inhibition, % at 8.92 µM; 0.54% of 370,000 active; AID 720543, 2013;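 active = inhibition exceeding the mean over every tested compound plus 3 SD, cut at about 30% in these data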;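 note: 0% = plate median of compound wells and 100% = S159A mutant with DMSO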
Target sequence (Q8VD66 whole entry, looked up): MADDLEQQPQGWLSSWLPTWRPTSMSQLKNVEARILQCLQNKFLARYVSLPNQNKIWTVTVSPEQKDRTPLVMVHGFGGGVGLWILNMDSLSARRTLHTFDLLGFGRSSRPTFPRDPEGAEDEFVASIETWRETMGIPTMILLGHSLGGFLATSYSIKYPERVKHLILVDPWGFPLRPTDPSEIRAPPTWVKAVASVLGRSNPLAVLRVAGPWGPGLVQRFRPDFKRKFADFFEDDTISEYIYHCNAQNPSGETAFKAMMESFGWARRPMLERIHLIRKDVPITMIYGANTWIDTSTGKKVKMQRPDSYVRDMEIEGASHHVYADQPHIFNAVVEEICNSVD
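assay system = mABHD4 protein | compound dosing = single nominal dose of 8.92 µM, 0.89% DMSO final | read-out basis = percent inhibition of probe binding, normalized to plate controls | schedule = Enzyme–compound pre-incubation 45 min, then probe 60 min, both 25 °C | detection = fluorescence polarization, excitation 525 nm, emission 598 nm, BODIPY TMR filters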
pPAFAH inh: pPAFAH enzyme inhibitors, primary screen, biochemical, fluorescence polarization, human; Platelet-activating factor acetylhydrolase (Homo sapiens), Q13093; recombinant pPAFAH, FP-rhodamine probe fluorescence polarization; inhibition, % at 3.39 µM; 1.5% of 330,000 active; AID 463082, 2010;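 active = inhibition above the mean inhibition across the screen plus 3 SD, cut at about 25% in these data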;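 note: inhibitors block binding of the rhodamine activity-based probe so polarization drops; 0% = enzyme with DMSO and 100% = wells lacking pPAFAH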
HTRA1 inh: HTRA1 serine protease inhibitors, primary screen, biochemical, fluorescence polarization, HTS | AID 504803, 2011 | 0.5% of 340,000 active | inhibition, % at 5.96 µM | recombinant HTRA1, FP-rhodamine activity-based probe; in the data active = inhibition above about 36%;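 note: 0% = enzyme with DMSO and 100% = wells lacking enzyme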
PAFAH1B3 FP inh: PAFAH1B3 enzyme inhibitors, primary screen, biochemical, fluorescence polarization, human; Platelet-activating factor acetylhydrolase IB subunit alpha1 (Homo sapiens), Q15102; recombinant PAFAH1B3, FP-rhodamine probe; inhibition, % at 3.39 µM; 0.28% of 340,000 active;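 active = inhibition above the screen-wide average of all tested compounds plus 3 SD, cut at about 25% in these data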;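 note: 0% = enzyme with DMSO only and 100% = wells lacking PAFAH1B3 protein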
Target sequence (Q15102 whole entry, looked up): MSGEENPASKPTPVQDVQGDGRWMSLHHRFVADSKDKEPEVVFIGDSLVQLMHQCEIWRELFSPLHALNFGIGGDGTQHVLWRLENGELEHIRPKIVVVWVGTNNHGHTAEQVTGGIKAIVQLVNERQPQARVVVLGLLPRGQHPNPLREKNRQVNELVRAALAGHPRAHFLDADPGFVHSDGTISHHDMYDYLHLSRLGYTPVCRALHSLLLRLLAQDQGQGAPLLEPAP
PAFAH2 inh: PAFAH2 enzyme inhibitors, primary screen, biochemical, fluorescence polarization, human. inhibition, % at 3.39 µM. AID 492956, 2010. recombinant PAFAH2, FP-rhodamine activity probe. 0.99% of 340,000 active;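 active = inhibition above the mean over all tested compounds plus 3 SD, cut at about 30% in these data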;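 note: inhibitors block probe labeling of enzyme so polarization drops; 0% = enzyme with DMSO and 100% = wells lacking PAFAH2 protein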
PAFAH1B2 FP inh: PAFAH1B2 enzyme inhibitors, primary screen, biochemical, fluorescence polarization, human. Platelet-activating factor acetylhydrolase IB subunit alpha2 (Homo sapiens), P68402. recombinant PAFAH1B2, FP-rhodamine activity probe. inhibition, % at 3.39 µM. 1.2% of 340,000 active;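 active = inhibition above the mean of all tested compounds plus 3 SD, cut at about 24% in these data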;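 note: 0% = enzyme with DMSO and 100% = wells lacking PAFAH1B2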
ABHD4 confirm: ABHD4 inhibitors, retest, confirmation, biochemical, fluorescence polarization, mouse; shares compounds with ABHD4 inh; purified mABHD4, FP-Rh probe fluorescence polarization; inhibition, % at 8.92 µM; 55% of 1,800 active;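 active = mean inhibition across replicates above the hit cutoff set in the primary screen, cut at about 30% in these data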;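 note: 0% = wild-type ABHD4 with DMSO and 100% = catalytically dead S159A mutant with DMSO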
Active calls of the source: *. Only some compounds are listed: those with a hit (about 2.8% of all), similar ones and a draw of the others.

How did Nc1[nH]c(C(=O)c2ccccc2)c(-c2ccc(Cl)cc2Cl)c1C(=O)NCCc1c[nH]c2ccccc12 do in these assays?
ABHD4 inh: 33*; ABHD4 confirm: 26

How did O=C(c1ccc2nc(-c3ccco3)c(-c3ccco3)nc2c1)N1CCN(c2ccccc2)CC1 do in these assays?
ABHD4 inh: 32*; pPAFAH inh: 23; HTRA1 inh: -4; PAFAH1B3 FP inh: 13; PAFAH2 inh: 10; PAFAH1B2 FP inh: -1; ABHD4 confirm: -3

What do the screens show for `COc1ccccc1C(=O)CSc1nnc(-c2ccncc2)n1-c1ccc(Cl)cc1`?
ABHD4 inh: 4

What do the screens show for `CCn1c(SCC(=O)N/N=C/c2cccc(Oc3ccccc3)c2)nnc1-c1ccccc1`?
ABHD4 inh: -9

What do the screens show for `C[C@H]1[C@@H](c2ccccc2)OC(O)([C@H](Cc2ccccc2)NC(=O)OC(C)(C)C)CN1C` (stereo partly specified)?
ABHD4 inh: 8

What do the screens show for `CC(=NNC(=S)SCc1ccccc1)c1ccccn1`?
ABHD4 inh: 56*; HTRA1 inh: 12; PAFAH1B3 FP inh: 4; PAFAH2 inh: 6; PAFAH1B2 FP inh: 3; ABHD4 confirm: -10

Results for N=C1S/C(=C\c2ccc(-c3ccccc3C(=O)O)o2)C(=O)N1c1ccc2c(c1)OCO2 ?
ABHD4 inh: 49*; HTRA1 inh: 8; PAFAH1B3 FP inh: 23; PAFAH2 inh: 17; PAFAH1B2 FP inh: 18; ABHD4 confirm: 63*

What do the screens show for `O=C(O)CCCCCn1c(SCC(=O)c2ccc(O)c(O)c2)nc2ccsc2c1=O`?
ABHD4 inh: 34*; pPAFAH inh: 21; HTRA1 inh: 9; PAFAH1B3 FP inh: 22; PAFAH2 inh: 15; PAFAH1B2 FP inh: 8; ABHD4 confirm: 36*

What do the screens show for `CCOC(=O)C1CCCN(C(=O)C2COc3ccccc3O2)C1` (stereo unspecified)?
ABHD4 inh: 45*; HTRA1 inh: -4; PAFAH1B3 FP inh: 8; PAFAH2 inh: 3; PAFAH1B2 FP inh: 5; ABHD4 confirm: -1

What do the screens show for `Cc1ccc(-c2cc(C(=O)NN=Cc3cc(Br)ccc3O)[nH]n2)cc1C`?
ABHD4 inh: 2

What do the screens show for `O=C(Nc1cccc(F)c1)c1ccc2c(c1)OCO2`?
ABHD4 inh: 0; pPAFAH inh: 4; HTRA1 inh: -14; PAFAH1B3 FP inh: 2; PAFAH2 inh: -1; PAFAH1B2 FP inh: 3

What do the screens show for `CCC[C@H]1[C@@H](NC(=O)c2ccc(C)cc2)CC[C@@]23CCCN2C(=O)CCC[C@@H]13`?
ABHD4 inh: 7

Results for Cc1nnc(NS(=O)(=O)c2ccc(N=Nc3ccc(N)nc3N)cc2)s1 ?
ABHD4 inh: 58*; HTRA1 inh: 8; PAFAH1B3 FP inh: 13; PAFAH2 inh: 21; PAFAH1B2 FP inh: 8; ABHD4 confirm: 34*

Results for CCC(=O)Nc1sc2c(c1C(N)=O)CCC2 ?
ABHD4 inh: -10; pPAFAH inh: 0; HTRA1 inh: 1; PAFAH1B3 FP inh: -6; PAFAH2 inh: -4; PAFAH1B2 FP inh: 9

What do the screens show for `CCOC(=O)c1c(C)[nH]c2cc(Br)c(O)cc12`?
ABHD4 inh: 39*; pPAFAH inh: 10; HTRA1 inh: 0; PAFAH1B3 FP inh: 6; PAFAH2 inh: 1; PAFAH1B2 FP inh: 6; ABHD4 confirm: 60*

Results for CCOC(=O)c1ccc(NC2=CC(=O)C(=O)c3ccccc32)cc1 ?
ABHD4 inh: 30*; pPAFAH inh: 17; HTRA1 inh: 9; PAFAH1B3 FP inh: 58*; PAFAH2 inh: 38*; PAFAH1B2 FP inh: 14; ABHD4 confirm: 44*

How did O=C(COC(=O)/C=C/c1ccccc1)Nc1cccnc1Cl do in these assays?
ABHD4 inh: 5; pPAFAH inh: -1; HTRA1 inh: -4; PAFAH1B3 FP inh: 4; PAFAH2 inh: 28; PAFAH1B2 FP inh: 6

What do the screens show for `NC[C@H](Cc1ccccc1)NCCCCC1CCCCC1`?
ABHD4 inh: 19; pPAFAH inh: 4; HTRA1 inh: 6; PAFAH1B3 FP inh: 0; PAFAH2 inh: 3; PAFAH1B2 FP inh: 7

How did C=CCOc1ccc(C=NNc2ccc(S(=O)(=O)Nc3ccccc3C(=O)O)cc2[N+](=O)[O-])cc1OC do in these assays?
ABHD4 inh: 50*; pPAFAH inh: 37*; HTRA1 inh: 26; PAFAH1B3 FP inh: 15; PAFAH2 inh: 13; PAFAH1B2 FP inh: 10; ABHD4 confirm: 59*

How did Nc1nc(N)c2cc(CNc3ccc(Cl)c(Cl)c3)ccc2n1 do in these assays?
ABHD4 inh: 38*; HTRA1 inh: -6; ABHD4 confirm: 36*

How did CNC(=O)c1ccc(-c2sc3nc(N4CCOCC4)c4c(c3c2N)CCCC4)o1 do in these assays?
ABHD4 inh: 32*; pPAFAH inh: 27*; HTRA1 inh: 12; PAFAH1B3 FP inh: 3; PAFAH2 inh: -2; PAFAH1B2 FP inh: 1; ABHD4 confirm: 27

Results for CCOC(=O)C1=C(C)N=C2c3ccccc3C(=O)C2C1c1ccccc1 (stereo unspecified) ?
ABHD4 inh: 34*; pPAFAH inh: 6; HTRA1 inh: -1; PAFAH1B3 FP inh: 3; PAFAH2 inh: 5; PAFAH1B2 FP inh: 0; ABHD4 confirm: 37*

How did Cc1cn([C@@H](CCCCNC(=O)OC(C)(C)C)C(=O)NCCCCCCCCCCC(=O)N2CCN(C(=O)OC(C)(C)C)CC2)nn1 do in these assays?
pPAFAH inh: 12; HTRA1 inh: -27; PAFAH1B3 FP inh: 7; PAFAH2 inh: 12; PAFAH1B2 FP inh: 3

How did Cc1cc(=O)[nH]c(SCC(=O)NC(C)C2CC3CCC2C3)c1C#N (stereo unspecified) do in these assays?
ABHD4 inh: -9; pPAFAH inh: 23; HTRA1 inh: -7; PAFAH1B3 FP inh: 0; PAFAH2 inh: 8; PAFAH1B2 FP inh: 18

Results for Cc1[nH]nc2c1C1(CCN(C(=O)OCc3ccccc3)CC1)C(C#N)=C(N)O2 ?
ABHD4 inh: -6; pPAFAH inh: 0; HTRA1 inh: -5; PAFAH1B3 FP inh: 2; PAFAH2 inh: 7; PAFAH1B2 FP inh: 2

Results for Oc1ccccc1Nc1nc(NCc2ccccc2)c2ccccc2n1 ?
ABHD4 inh: 43*; pPAFAH inh: 6; HTRA1 inh: 15; PAFAH1B3 FP inh: 3; PAFAH2 inh: 1; PAFAH1B2 FP inh: 5; ABHD4 confirm: 55*
